Measurements pooled from the literature.
Target: Casein kinase I isoform epsilon (CSNK1E, Homo sapiens, UniProt P49674)

C#Cc1cc(-c2cc(Nc3nc(N[C@@H](C)c4ccc(F)cn4)ncc3Cl)n[nH]2)ccc1C=O
inhibition (enzyme activity; inhibitor; 0.2 µM): 4.66%

C=CC(=O)N1CCC[C@@H](n2nc(-c3ccc(Oc4ccccc4)cc3)c3c(N)ncnc32)C1
inhibition (enzyme activity; inhibitor; 1 µM): 65%

CCCCC(=O)Nc1ccc(-c2ccc3ncn(CCC)c(=O)c3c2)cn1
remaining binding (binding; competition with immobilised ligand; 0.5 µM): 82%

CO[C@@H]1[C@H](N(C)C(=O)c2ccccc2)C[C@H]2O[C@]1(C)n1c3ccccc3c3c4c(c5c6ccccc6n2c5c31)C(=O)NC4
inhibition (enzyme activity; inhibitor; 1 µM): 0%

Cc1ccc(NC(=O)c2ccnc(C(F)(F)F)c2)cc1-c1cc(OCCO)nc(N2CCOCC2)c1
remaining binding (binding; competition with immobilised ligand; 1 µM): 100%

CC(=O)ON=C1C=CC(=C(C#N)c2ccccc2)C=C1
activity vs control (enzyme activity; inhibitor; ADP detection; 20 µM): 60%

C1=C/COCc2cc(ccc2OCCN2CCCC2)Nc2nccc(n2)-c2cccc(c2)COC/1
remaining binding (binding; 0.1 µM): 99%

CN1CCN(C(=O)c2ccc(NC(=O)Nc3ccc(N(C)c4ccnc(Nc5ccc(CS(C)(=O)=O)cc5)n4)cc3)cc2)CC1
remaining binding (binding; competition with immobilised ligand; 1 µM): 75%
